ChEMBL document CHEMBL1124947, “Cationic antiprotozoal drugs. Trypanocidal activity of 2-(4'-formylphenyl)imidazo[1,2-a]pyridinium guanylhydrazones and related derivatives of quaternary heteroaromatic compounds” (J Med Chem, 1990)

Key:
Assay type in all cases: functional
Mus musculus [1] = assay: Trypanocidal Activity at I.C.E. value 0.46 when administered subcutaneously.
Outline: (§1)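 Blood-stage T. rhodesiense infection came from a standard inoculum lethal to all untreated mice. Drug was given by subcutaneous injection to groups of five mice. Survival beyond 30 days counted as cure. […] Sub-curative doses scored 0, and data were normalized at each dose.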

Mus musculus [2] = assay: Trypanocidal Activity at I.C.E. value 0.58 when administered subcutaneously.
Outline: (§2)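 Mice, in groups of five per dose, were given a standard inoculum of blood-stage T. rhodesiense that is lethal to all untreated controls, then dosed subcutaneously. Usually 11 dose levels were used (2^n × 0.42 mg/kg).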

Mus musculus [3] = assay: Trypanocidal Activity at I.C.E. value 0.18 when administered subcutaneously.
[4] = tested on: Trypanosoma brucei rhodesiense; assay: In Vitro measurement of inhibition of leucine uptake in cell culture of Trypanosoma rhodesiense; conditions: read-out: ID50 (the source's name)
Outline: (§3)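 Trypanosomes harvested from infected rats, cultured 3 h with several concentrations of drug, usually 0.1–100 µg/mL. Radiolabeled L-leucine uptake measured. ID50 is the concentration in µg/mL giving 50% inhibition of incorporation.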

[5] = tested on: Trypanosoma brucei rhodesiense; assay: In Vitro measurement of inhibition of thymidine uptake in cell culture of Trypanosoma rhodesiense; conditions: read-out: ID50 (the source's name)
Outline: (§4)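 Parasites harvested from infected rats and incubated 3 h across a drug concentration series, usually 0.1–100 µg/mL. Incorporation of radiolabeled thymidine measured. ID50 is the concentration (µg/mL) producing 50% inhibition.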

Mus musculus [6] = assay: Trypanocidal Activity at I.C.E. value 0.26 when administered subcutaneously.; outline: as §1
Mus musculus [7] = assay: Trypanocidal Activity at I.C.E. value 0.35 when administered perorally.
Mus musculus [8] = assay: Trypanocidal Activity at I.C.E. value 0.67 when administered subcutaneously.; outline: as §2
Mus musculus [9] = assay: Trypanocidal Activity at I.C.E. value 0.64 when administered subcutaneously.; outline: as §2
Mus musculus [10] = assay: Trypanocidal Activity at I.C.E. value 0.61 when administered perorally.
Mus musculus [11] = assay: Trypanocidal Activity at I.C.E. value 0.48 when administered perorally.
Mus musculus [12] = assay: Trypanocidal Activity at I.C.E. value 0.17 when administered subcutaneously.
Mus musculus [13] = assay: Trypanocidal Activity at I.C.E. value 0.24 when administered perorally.
Mus musculus [14] = assay: Trypanocidal Activity at I.C.E. value 0.23 when administered subcutaneously.; outline: as §1
Mus musculus [15] = assay: Trypanocidal Activity at I.C.E. value 0.21 when administered subcutaneously.
Mus musculus [16] = assay: Trypanocidal Activity at I.C.E. value 0.10 when administered perorally.
Mus musculus [17] = assay: Trypanocidal Activity at I.C.E. value 0.39 when administered subcutaneously.; outline: as §1
[18] = tested on: Trypanosoma brucei rhodesiense; assay: In Vitro measurement of inhibition of thymidine uptake in cell culture of Trypanosoma rhodesiense.; conditions: read-out: ID50 (the source's name); outline: as §4
[19] = tested on: Trypanosoma brucei rhodesiense; assay: In Vitro measurement of inhibition of Leucine uptake in cell culture of Trypanosoma rhodesiense.; conditions: read-out: ID50 (the source's name); outline: as §3
Mus musculus [20] = assay: Trypanocidal Activity at I.C.E. value 0.37 when administered subcutaneously.; outline: as §1
Mus musculus [21] = assay: Trypanocidal Activity at I.C.E. value 0.69 when administered subcutaneously.; outline: as §2
Mus musculus [22] = assay: Trypanocidal Activity at I.C.E. value 0.33 when administered subcutaneously.; outline: as §1
Mus musculus [23] = assay: Trypanocidal Activity at I.C.E. value 0.30 when administered subcutaneously.; outline: as §1
Mus musculus [24] = assay: Trypanocidal Activity at I.C.E. value 0.27 when administered subcutaneously.; outline: as §1

Br.CC(NC(=N)N/N=C/c1ccc(-c2cn3ccccc3[n+]2C)cc1)c1ccco1.[Br-] (centres undefined)
CD50 (Mus musculus [1]): 1.6 mg/kg

C/N=C(\NC)N/N=C/c1ccc(-c2cn3ccccc3[n+]2C)cc1.I.[I-]
CD50 (Mus musculus [2]): 0.2 mg/kg

C[n+]1c(-c2ccc(/C=N/Nc3ccccn3)cc2)cn2ccccc21.Cc1ccc(S(=O)(=O)[O-])cc1
CD50 (Mus musculus [3]): 212 mg/kg

C[n+]1c(COc2ccc(C(=N)N)cc2)cn2ccccc21.Cl.[Cl-]
IC50 [4]: 12 µg/mL
IC50 [5]: 0.7 µg/mL
CD50 (Mus musculus [6]): 3.3 mg/kg

Br.CCNC(=N)N/N=C/c1ccc(-c2cn3cc(C)ccc3[n+]2C)cc1.[Br-]
CD50 (Mus musculus [7]): 26 mg/kg
CD50 (Mus musculus [8]): 0.4 mg/kg

Br.CC/N=C(\NCC)N/N=C/c1ccc(/C=C/c2n(C)cc[n+]2C)cc1.[Br-]
CD50 (Mus musculus [1]): 1.6 mg/kg

Br.Cn1cc[n+](C)c1/C=C/c1ccc(/C=N/NC2=NCCN2)cc1.[Br-]
CD50 (Mus musculus [9]): 1.6 mg/kg

Br.C[n+]1c(-c2ccc(/C=N/NC3=NCCCN3)cc2)cn2ccccc21.[Br-]
CD50 (Mus musculus [10]): 6.6 mg/kg
CD50 (Mus musculus [8]): 0.1 mg/kg

Br.CN(C)C(=N)N/N=C/c1ccc(OCc2cn3ccccc3[n+]2C)cc1.[Br-]
CD50 (Mus musculus [6]): 3.3 mg/kg

Br.CC[S+]([O-])c1ccc2n(c1)cc(-c1ccc(/C=N/NC(=N)N)cc1)[n+]2C.[Br-] (centres undefined)
CD50 (Mus musculus [9]): 1.6 mg/kg

Br.Cn1c(COc2ccc(/C=N/NC(=N)N)cc2)[n+](C)c2ccccc21.[Br-]
IC50 [4]: 6.1 µg/mL
IC50 [5]: 1.9 µg/mL
CD50 (Mus musculus [11]): 13 mg/kg
CD50 (Mus musculus [8]): 0.4 mg/kg

CC(=O)Nc1ccc(-c2cn3ccccc3[n+]2C)cc1.[I-]
IC50 [4]: > 10 µg/mL
IC50 [5]: > 10 µg/mL
CD50 (Mus musculus [12]): 212 mg/kg
CD50 (Mus musculus [13]): 106 mg/kg

Cc1ccc(S(=O)(=O)O)cc1.Cc1ccc(S(=O)(=O)[O-])cc1.Cn1cc[n+](C)c1COc1ccc(/C=N/NC(=N)N2CCCC2)cc1
CD50 (Mus musculus [14]): 6.6 mg/kg

Br.CN1CCN(C(=N)N/N=C/c2ccc(-c3cn4ccccc4[n+]3C)cc2)CC1.[Br-]
CD50 (Mus musculus [15]): 3.3 mg/kg

C[n+]1c(-c2ccc(C(=N)N)cc2)cn2ccccc21.Cl.[Cl-]
CD50 (Mus musculus [15]): 26 mg/kg

Br.CCNC(=N)N/N=C/c1ccc(OCc2cccc[n+]2C)cc1.[Br-]
CD50 (Mus musculus [16]): 212 mg/kg
CD50 (Mus musculus [3]): 6.6 mg/kg

Cc1ccc(S(=O)(=O)O)cc1.Cc1ccc(S(=O)(=O)[O-])cc1.Cc1ccc2n(c1)cc(-c1ccc(/C=N/NC(=N)N3CCSC3)cc1)[n+]2C
CD50 (Mus musculus [17]): 6.6 mg/kg
IC50 [18]: > 10 µg/mL
IC50 [19]: 0.5 µg/mL

Br.Cc1ccc2n(c1)cc(-c1ccc(/C=N/NC(=N)NN3CCOCC3)cc1)[n+]2C.[Br-]
CD50 (Mus musculus [20]): 3.3 mg/kg

Br.Cc1ccc2n(c1)cc(/C=C/c1ccc(/C=N/NC(=N)NO)cc1)[n+]2C.[Br-]
CD50 (Mus musculus [21]): 3.3 mg/kg

Br.CNC(=N)N/N=C/c1ccc(-c2c([N+](=O)[O-])n3ccccc3[n+]2C)cc1.[Br-]
IC50 [4]: 3.4 µg/mL
IC50 [5]: 5.4 µg/mL
CD50 (Mus musculus [22]): 0.4 mg/kg

Br.Cc1cccc2n1cc(COc1ccc(/C=N/NC3=NCCN3)cc1)[n+]2C.[Br-]
CD50 (Mus musculus [9]): 0.8 mg/kg

Br.CC/N=C(\NCC)N/N=C/c1ccc(OCc2n(C)cc[n+]2C)cc1.[Br-]
CD50 (Mus musculus [23]): 13 mg/kg

Br.CCSc1ccc2n(c1)cc(-c1ccc(/C=N/NC3=NCCN3)cc1)[n+]2C.[Br-]
CD50 (Mus musculus [21]): 3.3 mg/kg

C[n+]1ccc(COc2ccc(/C=N/NC(=O)c3ccc(N)cc3)cc2)cc1.Cc1ccc(S(=O)(=O)[O-])cc1
CD50 (Mus musculus [24]): 26 mg/kg

C[n+]1c(COc2ccc(/C=N/Nc3ccccn3)cc2)cn2ccccc21.Cc1ccc(S(=O)(=O)[O-])cc1
IC50 [4]: 10.1 µg/mL
IC50 [5]: 7.9 µg/mL
CD50 (Mus musculus [14]): 53 mg/kg

Br.Cn1cc[n+](C)c1COc1ccc(/C=N/NC2=NCCN2)cc1.[Br-]
CD50 (Mus musculus [20]): 3.3 mg/kg

Br.C/N=C(/NC)N/N=C/c1ccc(-c2cn3ccc(C)cc3[n+]2C)cc1.[Br-]
CD50 (Mus musculus [2]): 0.4 mg/kg
